# Screens deposited in PubChem BioAssay by Johns Hopkins Ion Channel Center.
# This is a sample that favours compounds with a hit; in the whole collection about 3.7% have one here.
# KCNQ1 pot – human KCNQ1 channel potentiation or activation. P51787. CHO-K1 KCNQ1, thallium flux FluxOR fluorescence; active compounds read high. B-score at 10 µM. actives 0.35% (n = 310,000). AID 2648;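 active means fluorescence ratio B-score, a plate-corrected score, at least three library SD, with initial intensity B-score within 5 SD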
#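 System: CHO-K1 cells stably expressing KCNQ1 / Medium: assay buffer for compound exposure, DMSO matched across wells / Reagent: thallium- and potassium-containing depolarizing buffer / Compound: one concentration, matched DMSO / Incubation: 20 min compound pretreatment at room temperature / Measured by: kinetic FluxOR fluorescence, 10 s baseline plus 110 s post-stimulus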
# hERG rescue – shields human hERG channel from block by proarrhythmic agents | Q12809 | CHO-hERG, FluxOR thallium flux, dofetilide IC70 present | activation (rescue from dofetilide block), less the hit threshold, % at 10 µM | actives 0.51% (n = 310,000);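 active means activation above the mean of controls blocked by dofetilide plus 5 SD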;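 further: thallium influx through hERG after potassium depolarization seen as dye fluorescence rise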
# KCNK9 block – inhibitors of human KCNK9 two-pore domain potassium channel; Q9NPC2; HEK293 KCNK9, FluxOR thallium flux fluorescence; active compounds read low; B-score at 10 µM; actives 1.2% (n = 310,000); AID 488922;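 active means ratio B-score over 3 SD below the library mean, with starting fluorescence within 5 SD of its mean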;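 further: negative B-score means less thallium flux so channel inhibition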
# Target sequence (Q9NPC2 whole entry, looked up, the tested form may be a part): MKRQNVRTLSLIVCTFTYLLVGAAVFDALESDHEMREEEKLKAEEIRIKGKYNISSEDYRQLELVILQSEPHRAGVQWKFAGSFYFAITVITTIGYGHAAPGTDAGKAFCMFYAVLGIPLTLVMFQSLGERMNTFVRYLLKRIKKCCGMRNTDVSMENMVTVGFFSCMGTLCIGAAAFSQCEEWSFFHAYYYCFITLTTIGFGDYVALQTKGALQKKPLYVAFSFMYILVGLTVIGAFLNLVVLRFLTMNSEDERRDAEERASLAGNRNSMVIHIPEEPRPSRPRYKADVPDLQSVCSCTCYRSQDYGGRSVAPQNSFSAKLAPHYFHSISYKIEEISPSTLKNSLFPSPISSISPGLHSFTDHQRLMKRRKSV
# KCNQ1 block – human KCNQ1 channel inhibition. P51787. CHO-K1 KCNQ1, FluxOR thallium flux fluorescence; active compounds read high. B-score at 10 µM. actives 1.3% (n = 310,000);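 active means compounds whose thallium flux B-score, printed positive for inhibition, exceeds three library SD while starting fluorescence stays within three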;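 further: channel opened by potassium depolarization with thallium stimulus after 20 min compound exposure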
# Kir21 block – inhibitors of mouse Kir2.1 inward-rectifier potassium channel | HEK293-Kir2.1, FluxOR thallium flux fluorescence; active compounds read low | B-score at 10 µM | actives 0.85% (n = 310,000) | AID 1672;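 active means fluorescence ratio B-score at or below minus 3 SD of library scores, with starting-brightness B-score within 2 SD, cut at about -4.2 in these data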;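 further: channel flux triggered by added potassium and thallium sulfate stimulus; B-score of peak minus minimum fluorescence over baseline after thallium stimulus; more negative B-score means stronger Kir2.1 block with less thallium influx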
# KCNK3 block – human KCNK3 channel inhibition, primary screen; CHO-KCNK3 thallium flux, FluxOR fluorescence; active compounds read low; B-score at 10 µM; actives 0.84% (n = 340,000); AID 602410;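 active means B-score under library mean minus 4 SD, starting fluorescence ratio at most library mean plus 5 SD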;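 further: more negative B-score means stronger inhibition of thallium flux through KCNK3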
# Target sequence (O14649 whole entry, looked up): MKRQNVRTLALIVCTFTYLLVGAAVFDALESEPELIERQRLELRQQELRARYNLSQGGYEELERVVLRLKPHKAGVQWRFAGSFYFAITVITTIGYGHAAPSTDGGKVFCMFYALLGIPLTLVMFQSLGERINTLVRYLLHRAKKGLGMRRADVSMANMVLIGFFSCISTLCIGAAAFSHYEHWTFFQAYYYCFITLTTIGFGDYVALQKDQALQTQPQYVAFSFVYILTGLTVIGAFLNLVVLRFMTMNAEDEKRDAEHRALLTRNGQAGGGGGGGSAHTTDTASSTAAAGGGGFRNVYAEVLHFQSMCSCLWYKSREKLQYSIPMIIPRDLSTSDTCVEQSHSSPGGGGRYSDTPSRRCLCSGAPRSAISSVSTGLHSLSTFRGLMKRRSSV
# KCNQ1 block val – human KCNQ1 channel inhibition, validation assay; KCNQ1 cell line, FluxOR thallium flux fluorescence; actives 93% (n = 1,600); shares compounds with KCNQ1 block; AID 588353; inhibition, % at 10 µM;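 active means primary screen active, with duplicate mean exceeding buffer control mean plus 3 SD of buffer wells, cut at about 28% in these data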;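 further: 0% = buffer control ratio and 100% = XE991 inhibitor control ratio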
# CHO Tl flux – activity in parental CHO cells lacking KCNQ1 | fluorescence ratio (Tl flux) at 10 µM | shares compounds with KCNQ1 block | actives 21% (n = 1,600) | parental CHO-K1, FluxOR thallium flux fluorescence ratio; active compounds read low; zero means no signal rise above baseline;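 active means mean of duplicate thallium-flux fluorescence ratios in parental host cells more than 5 SD below the buffer control mean, cut at about 0.38 in these data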;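 further: ratio is peak minus minimum fluorescence divided by baseline fluorescence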
# KCNQ1 APC inh – human KCNQ1 inhibition validated by electrophysiology | shares compounds with KCNQ1 block | KCNQ1-CHO cells, automated patch clamp current | calls only at 10 µM | actives 20% (n = 490) | AID 624120;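 active means KCNQ1 current drop exceeding 3 SD of negative control wells, seen in both duplicate runs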;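 further: steady state current during a 2 s step from -80 to +40 mV; negative values mean current inhibition and positive values mean potentiation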
# KCNQ2 spec – KCNQ1 inhibitor that also blocks rat KCNQ2 channel; shares compounds with KCNQ1 block; KCNQ2 cells, FluxOR thallium flux fluorescence; inhibition, % at 10 µM; actives 71% (n = 1,600); AID 651746;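 active means mean percent inhibition of the KCNQ2 thallium signal more than 5 SD above the buffer-only control wells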;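 further: KCNQ2 expressed in CHO cells; 0% = buffer control wells and 100% = XE-991 inhibitor control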
# KCNQ1-KCNE1 inh – selectivity of KCNQ1 inhibitors: inhibition of human KCNQ1/KCNE1 channel | shares compounds with KCNQ1 block | KCNQ1/KCNE1 cells, FluxOR thallium flux fluorescence | inhibition, % at 10 µM | actives 77% (n = 1,600) | AID 652147;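 active means mean percent inhibition of duplicate wells above the buffer-only control mean plus 3 SD of those controls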;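 further: 0% = buffer only wells and 100% = XE-991 inhibitor control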
# KCNK9 inh conf – confirmation of human KCNK9 potassium channel inhibitors; actives 43% (n = 4,900); inhibition, % at 10 µM; shares compounds with KCNK9 block; AID 492992; HEK293 KCNK9 cells, FluxOR thallium flux fluorescence;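 active means thallium signal inhibited by more than 5 SD of the compound-free buffer control wells, on both duplicate plates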;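 further: 0% = assay buffer control wells without compound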
# Kir21 sel – selectivity of KCNK9 modulators against mouse Kir2.1. shares compounds with KCNK9 block. Kir2.1 cells, FluxOR thallium flux fluorescence. inhibition, % at 10 µM. actives 4% (n = 4,900);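 active means thallium signal drop more than 5 SD beyond the mean of the no-compound control wells, seen in both duplicate plates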;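 further: signal is fluorescence rise after thallium addition divided by baseline fluorescence; plate controls were assay buffer only for no effect and full block by chlorpromazine control for full effect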
# HEK293 Tl ctr – second counter-screen for KCNK9 modulators: effect in non-induced cells | shares compounds with KCNK9 block | non-induced KCNK9-HEK293, FluxOR thallium flux | inhibition, % at 10 µM | actives 40% (n = 4,900);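 active means thallium signal drop beyond 5 SD of the untreated control mean, on both duplicate plates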;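 further: plate controls were buffer only IC0 wells for no effect and SID17386958 at its maximal inhibitory level for full effect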
# KCNK3 inh conf – confirmation of human KCNK3 two-pore domain potassium channel inhibitors; actives 99% (n = 2,400); ratio percent of control, % at 10 µM; shares compounds with KCNK3 block; AID 651638; CHO-KCNK3 thallium flux, FluxOR fluorescence; 0% buffer, 100% carvedilol maximal block;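 active means ratio percent of control, averaged over triplicates, above buffer control mean plus 5 SD, cut at about 64% in these data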;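 further: ratio is the fluorescence rise from min to max over baseline after thallium stimulus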
# KCNK3 uninduced – KCNK3 inhibitor counter-screen hit in non-induced cells; shares compounds with KCNK3 block; non-induced KCNK3 parental cells, FluxOR thallium flux; active compounds read low; thallium flux ratio (lower = more inhibition) at 10 µM; actives 40% (n = 2,400); AID 651747;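 active means thallium flux ratio, averaged over three wells, more than 5 SD below the buffer control mean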;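 further: host cells are CHO cells without KCNK3 induction; ratio is peak minus trough fluorescence over baseline then normalized to buffer controls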
# Active calls of the source: *; i = inactive; nt = no result shown; + = active, no number.
SMILES,KCNQ1 pot,hERG rescue,KCNK9 block,KCNQ1 block,Kir21 block,KCNK3 block,KCNQ1 block val,CHO Tl flux,KCNQ2 spec,KCNQ1-KCNE1 inh,KCNK3 inh conf,KCNK3 uninduced,others
COC(=O)C1C(c2ccccc2)C(C(=O)OCc2ccco2)C1c1ccccc1 (centres undefined),i,-24.5,-8.3*,6*,0.02,-11*,95.0*,0.36*,111.0%*,164.5%*,116.3*,0.147*,KCNK9 inh conf=44.5%*;Kir21 sel=i;HEK293 Tl ctr=24.0%*
COc1ccc(N(C)C(=O)CN(C)S(=O)(=O)c2ccc3c(c2)c(=O)n(C)c(=O)n3C)c(OC)c1,i,-8.4,i,i,-1.3,i,nt,nt,nt,nt,nt,nt,
O=C(CCc1ccccc1Cl)Nc1cc(S(=O)(=O)N2CCOCC2)ccc1N1CCCC1,nt,nt,nt,nt,nt,i,nt,nt,nt,nt,nt,nt,
O=C(Nc1cccc(-c2csc(Nc3ccccc3)n2)c1)c1ccccc1,i,-18.9,i,i,1.47,i,nt,nt,nt,nt,nt,nt,KCNK9 inh conf=i;Kir21 sel=i;HEK293 Tl ctr=i
CCS(=O)(=O)c1ncc(Cl)c(C(=O)Nc2ccc(S(=O)(=O)N3CCC(C)CC3)cc2)n1,i,-24.9,-7.02*,6*,-1.1,-8.81*,0.0,0.431,i,69.5%*,124.0*,0.118*,
Cc1ccc(SCc2cc(=O)[nH]c(Nc3nc(C)c4ccc(C)cc4n3)n2)cc1,i,-10.5,i,i,0,i,nt,nt,nt,nt,nt,nt,
NC(=O)c1ccsc1NC(=O)COC(=O)Cc1cccc2ccccc12,i,-30.9,i,9*,0.69,-8.92*,110.0*,0.314*,103.7%*,+,115.7*,i,
Cc1ccc(OCCn2cnc3cc([N+](=O)[O-])ccc3c2=O)cc1,i,-19.2,i,i,1.14,i,nt,nt,nt,nt,nt,nt,KCNK9 inh conf=i;Kir21 sel=i;HEK293 Tl ctr=i
O=C(Nc1ccc(Cl)c(Cl)c1)c1ccc(Cn2cc(Cl)cn2)cc1,i,-6.8,i,8*,-1.69,-11.7*,111.5*,0.429,105.3%*,111.5%*,109.3*,i,KCNQ1 APC inh=i
O=C(COC(=O)CCCN=C1NS(=O)(=O)c2ccccc21)NNC(=O)c1ccccc1,i,-15.7,i,i,-0.97,i,nt,nt,nt,nt,nt,nt,
CCOC(=O)C1(CCc2ccccc2)CCN(Cc2cc(OC)c(OC)cc2OC)CC1,i,-14.4,i,i,-0.52,i,nt,nt,nt,nt,nt,nt,KCNK9 inh conf=i;Kir21 sel=i;HEK293 Tl ctr=i
CN(C)S(=O)(=O)c1cccc(C(=O)Nc2cc(Cl)cc(Cl)c2)c1,i,-10.0,i,7*,1.81,-12.7*,67.0*,0.487,110.0%*,i,125.7*,i,
O=c1c2c(nc(NCCO)n1CC1CCCCC1)-c1ccccc1CC21CCCC1,i,3.5,-7.4*,6*,0,-16.3*,91.0*,0.432,104.0%*,i,114.7*,0.158*,KCNQ1 APC inh=i
CC(C)(C)c1ccc(OCC(=O)Nc2ccncc2)c(Br)c1,i,-18.3,i,19*,0.95,-8.75*,142.5*,0.421,i,73.5%*,137.7*,0.125*,KCNQ1 APC inh=i
CC(=O)Nc1cc2c(c([N+](=O)[O-])c1C)C(C)(C)CC2(C)C,nt,nt,nt,nt,nt,i,nt,nt,nt,nt,nt,nt,
CCOc1ccccc1OCCN1CCCC1,i,-0.9,i,i,-1.32,i,nt,nt,nt,nt,nt,nt,
S=c1[nH]nc(-c2ccco2)n1-c1ccc(Br)cc1,i,-7.2,i,i,0.43,i,nt,nt,nt,nt,nt,nt,
COc1ccc(-c2csc(N(CC(C)C)C(=O)c3ccco3)n2)cc1,i,-4.3,i,7*,1.17,-9.86*,107.0*,0.405,80.0%*,139.0%*,161.7*,0.0733*,KCNQ1 APC inh=+
CC(C)COc1cccc(-c2cc(C(=O)N/N=C/c3ccncc3)c3ccccc3n2)c1,i,-11.5,i,14*,-1.06,-10.1*,182.5*,0.298*,125.3%*,+,118.3*,0.0963*,
O=C(Cc1coc2cc3c(cc12)CCC3)OCc1cc(=O)n2c(n1)sc1ccccc12,i,-15.9,i,i,1.5,i,nt,nt,nt,nt,nt,nt,KCNK9 inh conf=i;Kir21 sel=i;HEK293 Tl ctr=i
CCC(C)COC(=O)C(C#N)c1nc2ccccc2nc1N1CCCCC1 (centres undefined),i,-22.6,-11.2*,8*,0.75,i,123.0*,0.425,102.3%*,116.0%*,117.3*,0.144*,KCNQ1 APC inh=i;KCNK9 inh conf=48.5%*;Kir21 sel=i;HEK293 Tl ctr=45.0%*
Oc1ccccc1N1CCN(c2ncnc3scc(-c4ccc(F)cc4)c23)CC1,i,-9.7,i,9*,1.3,-9.56*,121.0*,0.372*,63.3%*,151.0%*,115.0*,0.123*,
CCOc1ccc(N(CC(=O)Nc2ccc(C)c(C)c2)S(=O)(=O)c2c(C)noc2C)cc1,i,-4.7,i,7*,-0.14,-9.69*,95.5*,0.381,112.0%*,143.0%*,93.3*,i,KCNQ1 APC inh=i
CC(=O)N/C(=C\c1ccccc1)C(=O)OCC(=O)Nc1cc(S(=O)(=O)N(C)C)ccc1Cl,nt,nt,nt,nt,nt,i,nt,nt,nt,nt,nt,nt,
CC(c1cccs1)N(Cc1ccco1)C(=O)Nc1ccc(Cl)c(Cl)c1 (centres undefined),i,-9.8,-13.8*,19*,0.27,-10.9*,145.5*,0.354*,115.7%*,+,122.0*,0.132*,KCNK9 inh conf=59.5%*;Kir21 sel=i;HEK293 Tl ctr=44.5%*
